This sample holds only a part of the variants without activity.
B1: tRNA (parent)
chain: GUUCCGUUGGCGUAAUGGUAACGCGUCUCCCUCCUAAGGAGAAGACUGCGGGUUCGAGUCCCGUACGGAACG

Variants of: B1
Experiment: yeast fitness relative to wild type (ratio to wild type); higher = fitter; tRNA-Arg(CCU), competitive growth, 37 C, YPD
Summary of the method: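 A pool of Saccharomyces cerevisiae strains, each with a tRNA-Arg(CCU) gene variant at the native genomic locus, was competed in YPD at 37°C for 24 hours across six parallel replicates. The variants had been chemically synthesised at a 3% per-site mutation rate over 69 sites, and gene amplicons before and after competition were read by 100-nucleotide paired-end sequencing. Darwinian fitness relative to wild type rested on changes in genotype frequencies. Genotypes required ≥ 100 starting reads, and estimates < 0.5 were set to 0.5.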

| Variant | yeast fitness |
| --- | --- |
| GAUCCGUUGGCGUAAUGGUAACGCGUCUCCCUCCUAAGGAGAAGACUACGGGUUCGAGUUCCGUACGGUACG | ≤ 0.5 |
| GAUCCGUUCGCGUAAGGGUAACGCGUCUCCCGCCUAAGGAGAAGACUGCGGAUUCGAGUCCCCUAUGGAACG | ≤ 0.5 |
| GAUCCGUUGGCGUAAUGGUAACACGUCUGCCUCCUAAGGAGAAGACUGCGGGUUCGAGUCCCGUACGGUACG | 0.643 |
| GAUCCGUUCGCGUAAGGGUAACGUGUCUCCCUCCUAAGGAGAAGACUGCGGGUUCGAGUCCCGUACGCAACG | ≤ 0.5 |
| GAUCCGUUGGCGUAAUGGUAACGCGUCUCCCUCCUAAGCAGAAGACUGCGGGUUCGAGUCCCGUACGGAACG | 0.75 |
| GAUCCGUUGGCGUAAUCGUAACGCGUCUCCCUCCUAAGGAGAAGAUUGCGGGUUCGAGUCCCGUACGGAACG | ≤ 0.5 |
| GACCCAUUGGCGUAAUGGUAACGCGUCUCCCUCCUAAGGAGAAGACUGCGGGUUCGAGUCCCGUAGGGAACG | ≤ 0.5 |
| GAUCCGUUCGCGUCAUGGUAACGCGUCUCCCUCUUAAGGAGAAGACUGCGGGUUCGAGUCCCGUUCGGAACG | ≤ 0.5 |
| GAUCCGUUGGCGUAAUGGUAACGCAUCUCCCUCCUAAGGCGAAGACUGCGGGUUCGAGUCCCGUCCGGAACG | ≤ 0.5 |
| GAUCCGUUGGCGUAAUGGUAACACGUCUGCCUCCUAAGGAGAAGUCUGCGGGUUCGAGUGUCGUACGGGACG | ≤ 0.5 |
| GAUCCGUUGGCGUAAUGGUAACGCGUCUCCCUCCUAAGAAGAAGACUCCGGGUUCGAGUCCCGUACGGAACG | ≤ 0.5 |
| GAUCCGUUGCCGUAAUGGUAACGCGUAUCCCUCCUAUGGAGAAGACUGAGGGUUCAAGUCCCGUACGGAACG | ≤ 0.5 |
| GAUCCGUUGGCGUAAUGGUAACGCGUCUCCCUCCUAAGAAGAAGACUGCGGGUUCGAGUCCCGUACGGGACG | 0.599 |
| GAUCCGUUGGCGUAAUGGUAACCCGUCUCCCUCCUAAGGAGAAGACUGCGGGUUCGAAUCCCGUACGGAACG | ≤ 0.5 |
| GAUCCGUUGACGUAAUGGUAACGCGUCUCCCUCCUAAGGAGAAGACUGAGGGCUCGAGUCCGGUACGGAACG | ≤ 0.5 |
| GAUCCGUUGGCCUAAUGGUAACGCGUCUUCCUGCUAAGGAGAAGACUGCGGGUUCGAGUCCCGUACGGAACG | ≤ 0.5 |
| GAUCCGUUGGCGUAAUCGUAACGCGUCUCCCUCCUAAGGAGAAGAUUGCGGGUUCGAGUCCCGUACCGAACG | ≤ 0.5 |
| GAUCCGUUGCCGUAAUGGUAACGCGUCUCCCUCCUAAGGAGAAGACUGCGGGUUCGAGUCCCGUACGGAACG | 0.673 |
| GAUCCGUUGGCGUAAUGAUAACGCGUCUCCCUCCUAAGGAGAACACUGCGGGUUCGAGUCCCGUACGGAACG | ≤ 0.5 |
| GAUCCGUUGGCGUAAUGGUAACGCGUCUCCCUCCUAACGAGAAGACUGCGGGUUCGAGUCCCGUACGGUACG | ≤ 0.5 |
| GAUCCGUUGGCGUAAUGAUAAAGGGUCUCCCUCCUAAGGAGAGGACUGGGGGUUCGAGUCCCGUACGGAACG | 0.634 |
| GAUCCGUUGACGUAAUGGUAACGCGACUCCCUCCUAAGGAGAAGACUGCGGGUUCGAGUCCCGUAUGGAACG | ≤ 0.5 |
| GAUCCGUUGGCGUAAUGAUAACGAGUCACCCCCCUAAGGAGAAGACUGCGGGUUCGAGUACCGUACGGAACG | ≤ 0.5 |
| GAUCCGUUGGCGUAAUGGUAACGCGUCUCCCUCCUAAGGAGAACAAUGCGGGUUCCAGUCCCGUACGGAACG | ≤ 0.5 |
| GAUCCGUUGGCGUAAUGGUAACGCAUCUCCGUCCUAAGCAGAAGACUGUGGGUUCGAGUGCCGUACGGAACG | ≤ 0.5 |

| Variant | yeast fitness |
| --- | --- |
| GAACCGUUGGCGUAAUGGUAACGCGUCUCCCUCCUAAGGAGAAGACUGCGGGUUCGAGGCCCGUACGGAACG | ≤ 0.5 |
| GAUCCGUUGGCGUAAUGGUAACGCGUCUCCCUCCUAAGGAGAAGACUGCGGGUUCGAGUCCCGUACGUAACG | 0.773 |
| GAUCCGUUGGCGUAAUGGUAACGCGUCUCCCUCCUAAGGAGAAGACUGCGGGUUCGACUCCCGUAUGGAACG | 0.702 |
| GAUCCGUUGGCGUAAUGGUAACGCAUCUCCCUCCUAAGGAGAAGACUGCGGGUUCGAGUCCCGUACGGGACG | 0.576 |
| GAUCCGUUGGCAUAAUGGUAACGCGUCUCACUCCUAAGGAGAUGACUGCGGGUUCGAGUACCGUACAGAACG | ≤ 0.5 |
| GAUCCGUUGGCGUAAUGGUAACGCGUCUCCCUCCUAAGGAGAAGACUCCGGCUUCGCAUCCCGUACGGAACG | ≤ 0.5 |
| GACCCAUUGGCGUAAUGGUAACGCGUCUCCCUCCUAAGAAGAAGACUGCGGGUUCGAGUCCCGUACGGAACG | ≤ 0.5 |
| GAUCCGUUGGCGUAAUCGUAACGCGUCUCCCUCCUAAGGAGAAGAGUGCGGGUUCGAGUCCCGUAAGGACCG | 0.605 |
| GAUCCGUUCGCGUAAUAGUAACGCGUCUCCCUCCUAAGGAGAAGACUGCGGGUUCGAGUCCCGUACGGAACG | ≤ 0.5 |
| GAUCCGUUGGCCUAAUGGUAACGCGUCUUCCUCCUAAGGAGAAGACUGCGAGUUCAGGUCCCCUACGGAACG | ≤ 0.5 |
| GAUCCGUUUGCGUAAUGGUGACGCGUCUCCCUCCUAAGGAGAAGACUGCGGGUUCGAGUCCCGUACGGAACG | ≤ 0.5 |
| GAUCCGUUGGCGUAAUCGUAACGCGUCUCCCUCCUAAGGAGAAGACUGCGGGUUCGCGUCCCCUAUGGAACG | ≤ 0.5 |
| GAUCCGUUGGCGUAAUGGUAACGCGUCUCCCUCCUAACGAGAAGACUGCGGGUUUGAGUCCCGUACGGAACG | ≤ 0.5 |
| GAUCCGUUGGCGUAAUGGUAACACGUCUGCCUCCUAAGGAGAAGACUGCGGGUUUGAGUCCCGUACGGAACG | ≤ 0.5 |
| GAUCCGUUGGCGUAAUGGUAACGCGUCUCCCUCCUAAGGACAAGACUGCGGGUUCGAGUCCCGUACGGAACG | 0.757 |
| GAACCGUUGGCGUAAUGGUAACGCGUCUCCCUCCUAAGGAGAAGACUGCGGGUUCGAGUCCCGUACGGAACG | 0.809 |
| GACCCGUUGGCGUAAUGGUAACGCGUCUCCCUCCUAAGGAGAAGACUGCGGGUUCGAGUCCCGUACGGAACG | 0.931 |
| GAUCCGUUGGCGUAAUGGUAACGCGUCUCCCUCCUAAGGAGAAGACUGCCGGUUCGGGUCCCGUACGGAACG | ≤ 0.5 |
| GAUCCGUUGGCGUAAUGGUAACGCGUCUCCCUCCUAAGGAGAAGACUCCGGGUUCGAGUCCCGUCCGGAACG | 0.593 |
| GAUCCGUUGGCAUAAUGGUACCGCGUCUCCCUCCUAAGGAGAAGACUCCGGGUUCGAGUCCCGUACGGAACG | ≤ 0.5 |
| GAUCCGUUGGCGUAAUGGUAACGCGUCUCCCUCCUAAGGAGAAGACUGCGGCUUCGAGUCCCGUACGGAACG | 0.65 |
| GAUCCGUUGGCGUAAUGGUAACGCGUCUCCCUCCUAAGAAGAAGACAGUGGGUACGAGUCCCGUACGGAACG | ≤ 0.5 |
| GAUCCGUUGGCGUAAUGAUAACGCGUCUCGCUCCCAAGGAGAAGACUGCGGGUUCGAGUCCCGUACGGAACG | ≤ 0.5 |
| GAUCCGUUGGCCUAAUGGUAACCCGUCUCCCUCCUAAGGAGAAGACUGCGGGUUCGAGUCCCGUACGGAACG | ≤ 0.5 |
| GAUCCGUUGGCAUAAUGGUAACGCGUCUCCCUCCUAAGGAGAAGACUGCGGGUUCGAGUCCCGUACGGAACG | 0.886 |

| Variant | yeast fitness |
| --- | --- |
| GAUCCGUUGGCGUAAUGGUAACGCGUCUCCCUCCUAAGGAGAAGACUGCGGGUUCGAGUCCCCUACGGAACG | 0.673 |
| GAUCCGUUGGCGUAAUGGUAACGCGUCUCCCUCCUAAGGAGAAGACUGCGGGUUCGAGUCCCAUACGGAACG | 0.927 |
| GAUCCGUUGGCGUAAUGGUAACGCGUCUCCCUCCUAAGGAGAAGACUGCGGGUUCGAGUCCCGUACCGAACG | 0.792 |
| GAUCCGUUGGCGUAAUGGUAACGCGUCUCCCUCCUAAGGAGAAGACUGCGGGUUCGAGUCCCGUACAGAACG | 0.844 |
| GAUCCGUUGGCAUAAUGGUGACGCGCCUCCGUUCUAAGGAGUAGACUGCGGGUUCGAGUCCCGUACGGAACG | ≤ 0.5 |
| GAACCGUUGGCGUAAUGGUAACGCGUCUCCCUCCUAAGAAGCAGACUGCGGGUUCGAGUCCCGUACGGAACG | ≤ 0.5 |
| GAUCCGUUGGCGUAAUGGUAACGCGUCUCCCUCCUAAGUAGAAGACUGAGGGUUCGACUCCCGUACGGAACG | 0.939 |
| GAUCCGUUGGCGUAAUCGUAACGCGUCUCCCUCCUAAGGAGAAGACUGUGGGUUCGAGUCCCGUACGGAACG | 0.571 |
| GAUCCGUUGGCGUAAUGGUAACGCGUCUCCCUCCUAAGGAGAAGACUGCCGGUUCGAGUCCCGUACGGAACG | 0.562 |
| GAUCCGUUGGCGUAAUGGUAACGCCUCUCCCUCCUAACGAGAAGACUGCGGGUUCGAGUCUCGUACGGAGCG | ≤ 0.5 |
| GAACCGUUGGCGUAAUGGUAACGCGUCUCCCUCCUAAGGAGAAGGCUGUGGGUUCGAGUCCCGUACGGAACG | 0.609 |
| GAUCCGUUGGCUUAAUGGUAACACGUCUCCCUCCUGAGAAGAAGACUGCGGGUUCGAGUCCCGUACGGAACG | 0.584 |
| GAUCCGUUGGCGUAAUGGUAACGCGUCUCCCUCCUAAGGAGAAGACUGCGGGUUCGAAUCCCGUACGGAACG | 0.838 |
| GAUCCGUUGGCGUAAUGCUAACACCUCUCCCUCCUAGGGAGACGACUGCGGGUUGGAGUCCCGUACGAAACG | 0.558 |
| GAUCCGUUGGCGUAAUGGUAACACGUCUGCCUCCUAAGGCGAAGACUGCGGGUUGGAGUCCCGUACGGAACG | ≤ 0.5 |
| GAUCCGUUGGCGUAAUGGUAACGCGUCUCCCUCCUAAGGAGAAAAUUGCGGGUUCGAGUCCCGUACGGAACG | 0.621 |
| GAUCCGUUGGCGUAAUGGUAACGCAUCUCCCUCCUAAGGAGAAGACUGCGGGUUCGAGUCCCGUACGGAACG | 0.828 |
| GAUCCGUUGGCUUAAUGGUAACGCGUCUCCCUCCUAAGGAGAAGACUGCGGGUUUGAGUCCCGUACGGAACG | ≤ 0.5 |
| GAUCCGUUGGCGUAAUGGUAACGCGUCUCCCUCCUAAGGAGAAGACUGCGGGUUCCGGUCCCGUACGUAACG | ≤ 0.5 |
| GAUCCGUUGGCGUAAUGGUAACGCCUCUCCCUCCUUAGGAGAAGACUGCGGGUUCGAGUCCCGUACGGAACG | ≤ 0.5 |
| GAUCCGUUGGCGUAAUGGUAACACGUCUGCCUCCUAAGGAGAAGACUGCGGGUUCGACUUCCGUAGGGAACG | ≤ 0.5 |
| GAUCCGUUCGCGUAAUAGUAACGCGUCUCCCUCCUAAGGAGAAGACUGCGGGUUCGAGUGCCGUACGGAACG | 0.572 |
| GAACCGUUGGCGUAAUGGUAACGCGACUCCCUCCUAAGGAGAAGACUGCGGGUUCGUGUCCGGUAUGGAACG | ≤ 0.5 |
| GAUCCGUUCGCGUAAUGGUAACGCGUCUCCCUCCUAAGGAGAAGACUGCGGGUUCGAGUCCCGUACGGAACG | 0.716 |
| GAUCCGUUGGCGUAAUGAUAACCCGUCUCCCUCCUAAGGAGAAGUCUGCGGGUUCGAGUCCCGUACGGAACG | 0.573 |

— the RNAGym collection of RNA variant scans (doi:10.1126/science.aae0568)
